MEKK3 PB1 HTS: modulators of MEKK3-MEK5 PB1 binding, primary screen, biochemical, wildtype MEKK3, multiplex bead flow cytometry, Alexa488-MEK5; binding response (% of control), % at 10 µM; 290,000 compounds, 1.4% hits; bead-based flow cytometry, Alexa488-MEK5 binding to MEKK3; actives lie on both sides; 0 = blocked by unlabeled MEK5, 100 = vehicle;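 active means binding response more than 3 SD above or below the average of its plate-row segment, actives on both sides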;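 further: Alexa488 bead fluorescence after subtracting the streptavidin-only scavenger bead signal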
Target sequence (Q99759 whole entry, looked up): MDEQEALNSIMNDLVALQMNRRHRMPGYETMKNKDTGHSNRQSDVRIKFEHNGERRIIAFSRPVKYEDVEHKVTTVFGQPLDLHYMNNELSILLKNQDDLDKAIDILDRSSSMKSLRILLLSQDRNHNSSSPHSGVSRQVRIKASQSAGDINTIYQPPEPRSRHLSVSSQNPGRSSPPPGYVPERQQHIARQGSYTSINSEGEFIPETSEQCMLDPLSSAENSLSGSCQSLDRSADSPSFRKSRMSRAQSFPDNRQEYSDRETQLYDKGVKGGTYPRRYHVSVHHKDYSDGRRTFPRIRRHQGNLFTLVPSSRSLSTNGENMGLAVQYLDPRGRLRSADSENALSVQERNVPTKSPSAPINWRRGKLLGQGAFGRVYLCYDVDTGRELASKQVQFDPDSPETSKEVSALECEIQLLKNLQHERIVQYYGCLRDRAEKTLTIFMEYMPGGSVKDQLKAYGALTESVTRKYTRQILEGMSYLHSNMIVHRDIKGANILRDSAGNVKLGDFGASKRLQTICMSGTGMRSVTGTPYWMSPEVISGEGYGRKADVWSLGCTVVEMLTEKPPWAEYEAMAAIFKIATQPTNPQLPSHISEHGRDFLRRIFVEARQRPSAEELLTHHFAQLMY
VIM-2 inhibitor: VIM-2 metallo-beta-lactamase inhibitors, primary screen, biochemical, epi-absorbance readout, Pseudomonas aeruginosa enzyme; inhibition, % at 5.6 µM; purified VIM-2, nitrocefin hydrolysis, epi-absorbance fluorescence; 290,000 compounds, 0.89% hits;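 active means inhibition above the mean of all tested compounds plus 3 SD, cutoff set per screening run, cut at about 7.5% in these data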;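 further: red hydrolysis product quenches plate fluorescence so inhibitors raise well fluorescence; 0% = enzyme with DMSO and 100% = DMSO without enzyme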
IMP-1 inhibitor: IMP-1 metallo-beta-lactamase inhibitors, primary screen, biochemical, epi-absorbance readout, Pseudomonas aeruginosa enzyme | metallo-beta-lactamase IMP-1 (Pseudomonas aeruginosa) | purified IMP-1, nitrocefin hydrolysis, epi-absorbance fluorescence | inhibition, % at 5.6 µM | 290,000 compounds, 0.45% hits | AID 1556, 2009;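 active means inhibition above the mean plus 3 SD of all compounds in the same screening run, cut at about 4.5% in these data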;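 further: 0% = IMP-1 with DMSO and 100% = DMSO wells lacking enzyme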
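Test system: recombinant IMP-1 enzyme, purified / Medium: HEPES buffer pH 7.1 with ZnSO4 and Brij 35 / Doses: single dose, 5.6 µM / Times: 25 °C, 15 min preincubation, 25 min reaction / Detection: Epi-absorbance via hydrolysed-nitrocefin quenching of white-plate fluorescence, 480/530 nm, EDTA stop / Evaluation: percent inhibition from optical density relative to buffer-blank wells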
MEKK2 WT-MEK5: modulators of MEK5 binding to wildtype MEKK2, primary screen, biochemical, multiplex bead flow cytometry, Alexa488-MEK5; Mitogen-activated protein kinase kinase kinase 2 (Homo sapiens), Q9Y2U5; Alexa488-MEK5 binding to MEKK2 WT; actives lie on both sides; binding response (% of control), % at 10 µM; 290,000 compounds, 1.1% hits; in the data active means binding response below about 67% or above about 130%
MEKK2 mut-MEK5: MEK5 binding signal on mutant MEKK2 PB1, primary screen, biochemical, multiplex bead flow cytometry, Alexa488-MEK5; Alexa488-MEK5 binding to MEKK2 mutant; percent response, % at 10 µM; 290,000 compounds, 0.35% hits; AID 1530, 2009; in the data active means percent response above about 24%, passing the limit was not always enough
MEKK2wt confirm: modulators of MEK5 binding to wildtype MEKK2, confirmation, biochemical, single concentration, multiplex bead flow cytometry; Alexa488-MEK5 binding to MEKK2 WT; actives lie on both sides; binding response (% of control), % at 10 µM; shares compounds with MEKK3 PB1 HTS; 5,900 compounds, 2.4% hits; in the data active means binding response below about 16% or above about 210%; inactive means in between
MEKK2mut-MEK5: mutant MEKK2 PB1-MEK5 binding signal retest – biochemical, single concentration, multiplex bead flow cytometry, confirmation | shares compounds with MEKK3 PB1 HTS | Alexa488-MEK5 binding to MEKK2 mutant | percent response, % at 10 µM | 5,900 compounds, 2% hits | AID 1893, 2009; in the data active means percent response mostly above about 71%, no sharp cut-off; inactive means mostly below about 38%;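 further: higher means compound restores mutant binding toward wildtype level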
MEKK3-MEK5 inh: MEKK3 wild-type PB1 binding to MEK5, inhibitors, confirmation, biochemical, bead multiplex flow cytometry, single concentration, wildtype | binding response (% of control), % at 10 µM | Alexa488-MEK5 binding to MEKK3; stronger effect = lower value | shares compounds with MEKK3 PB1 HTS | AID 1894, 2009 | 5,900 compounds, 1.8% hits;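 active means binding response below 72% of control, or above a set upper limit, though filed actives all read lower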;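 further: 100% = DMSO only wells and 0% = binding blocked by excess unlabeled MEK5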
An asterisk follows results filed as active; [ ] = dose if it differs, or a comment. Compounds with a hit are over-represented: about 3.4% of the library has one in this group of screens.

What do the screens show for `CCOC(=O)COc1nc(OC)nc(N2CCOCC2)n1`?
MEKK3 PB1 HTS: 103.0; VIM-2 inhibitor: -1.0; IMP-1 inhibitor: -3.4; MEKK2 WT-MEK5: 96.0; MEKK2 mut-MEK5: -2.0

What do the screens show for `CNC(=O)c1c(NC(=O)c2ccc(S(=O)(=O)N3CCCC3)cc2)sc2c1CCN(C(C)C)C2`?
MEKK3 PB1 HTS: 101.0; VIM-2 inhibitor: 1.1; IMP-1 inhibitor: -1.9; MEKK2 WT-MEK5: 99.0; MEKK2 mut-MEK5: 7.0

What do the screens show for `COCc1cc(N2CCN(c3ccccc3F)CC2)nc(-c2ccccc2)n1`?
MEKK3 PB1 HTS: 4.0*[inhibitor]; VIM-2 inhibitor: 0.5; IMP-1 inhibitor: -3.4; MEKK2 WT-MEK5: 6.0*[inhibitor]; MEKK2 mut-MEK5: -19.0; MEKK2wt confirm: 103.0; MEKK2mut-MEK5: -1.0; MEKK3-MEK5 inh: 102.0

Results for CCn1c(SCC(=O)c2c[nH]c3ccccc23)nc2cc(S(=O)(=O)N3CCOCC3)ccc21 ?
MEKK3 PB1 HTS: 96.0; VIM-2 inhibitor: -3.0; IMP-1 inhibitor: -3.3; MEKK2 WT-MEK5: 62.0*[inhibitor]; MEKK2 mut-MEK5: 3.0; MEKK2wt confirm: 104.0; MEKK2mut-MEK5: 1.0; MEKK3-MEK5 inh: 104.0

How did O=C(N/N=C\C=C\c1ccc2c(c1)OCO2)c1cccnc1 do in these assays?
MEKK3 PB1 HTS: 135.0*; VIM-2 inhibitor: -2.7; IMP-1 inhibitor: -2.2; MEKK2 WT-MEK5: 109.0; MEKK2 mut-MEK5: 1.0; MEKK2wt confirm: 103.0; MEKK2mut-MEK5: 0.0; MEKK3-MEK5 inh: 101.0

What do the screens show for `CN1CCN(CC(O)COc2ccc(C34CC5CC(CC(C5)C3)C4)cc2)CC1` (configuration not stated)?
MEKK3 PB1 HTS: 116.0; VIM-2 inhibitor: -2.1; IMP-1 inhibitor: -3.2; MEKK2 WT-MEK5: 235.0*; MEKK2 mut-MEK5: 56.0*; MEKK2wt confirm: 201.0; MEKK2mut-MEK5: 81.0*; MEKK3-MEK5 inh: 117.0

How did CCN1C(=O)c2ccc(-c3nc4ccccc4c(=O)o3)cc2C1=O do in these assays?
MEKK3 PB1 HTS: 100.0; VIM-2 inhibitor: -1.1; IMP-1 inhibitor: -0.7; MEKK2 WT-MEK5: 95.0; MEKK2 mut-MEK5: -2.0

Results for CCOC(=O)c1c(NC(=O)C[n+]2ccc(Cc3ccccc3)cc2)sc(C)c1C ?
MEKK3 PB1 HTS: 94.0; VIM-2 inhibitor: 1.9; IMP-1 inhibitor: -0.9; MEKK2 WT-MEK5: 138.0*; MEKK2 mut-MEK5: 11.0; MEKK2wt confirm: 191.0; MEKK2mut-MEK5: 53.0; MEKK3-MEK5 inh: 111.0

What do the screens show for `COc1ccc(C(CCNC(C)c2ccccc2)c2ccc(F)cc2)cc1` (configuration not stated)?
MEKK3 PB1 HTS: 107.0; VIM-2 inhibitor: 0.0; IMP-1 inhibitor: -2.4; MEKK2 WT-MEK5: 156.0*; MEKK2 mut-MEK5: 46.0; MEKK2wt confirm: 124.0; MEKK2mut-MEK5: 6.0; MEKK3-MEK5 inh: 103.0

Results for CC(C1CC1)N(Cc1ccccc1)C(=O)NC(=O)c1ccccc1 (configuration not stated) ?
MEKK3 PB1 HTS: 104.0; VIM-2 inhibitor: -0.9; IMP-1 inhibitor: -3.1; MEKK2 WT-MEK5: 102.0; MEKK2 mut-MEK5: 1.0

How did COc1ccc(C2(O)CC3CCC(C2)N3c2nc(C)cc(C)c2C#N)cc1 (configuration not stated) do in these assays?
MEKK3 PB1 HTS: 97.0; VIM-2 inhibitor: -2.0; IMP-1 inhibitor: -2.9; MEKK2 WT-MEK5: 99.0; MEKK2 mut-MEK5: 1.0

How did Cc1nc2ccc(N3C(=O)CCC3=O)cc2[nH]1 do in these assays?
MEKK3 PB1 HTS: 104.0; VIM-2 inhibitor: -3.5; IMP-1 inhibitor: -3.5; MEKK2 WT-MEK5: 109.0; MEKK2 mut-MEK5: 10.0

Results for O=C(C(=O)N1CCN(c2ccc([N+](=O)[O-])cc2)CC1)c1cn(CC(=O)N2CCOCC2)c2ccccc12 ?
MEKK3 PB1 HTS: 105.0; VIM-2 inhibitor: -0.6; IMP-1 inhibitor: 0.2; MEKK2 WT-MEK5: 110.0; MEKK2 mut-MEK5: 8.0

Results for COCCCNC(=O)C1C2C=CC3(CN(Cc4ccc(C)cc4)C(=O)C13)O2 (configuration not stated) ?
MEKK3 PB1 HTS: 105.0; VIM-2 inhibitor: -4.2; IMP-1 inhibitor: -4.2; MEKK2 WT-MEK5: 109.0; MEKK2 mut-MEK5: 9.0

How did CCCC(=O)NC(NC(=S)Nc1ccc(S(N)(=O)=O)cc1)C(Cl)(Cl)Cl (configuration not stated) do in these assays?
MEKK3 PB1 HTS: 131.0*; VIM-2 inhibitor: -1.7; IMP-1 inhibitor: -0.8; MEKK2 WT-MEK5: 107.0; MEKK2 mut-MEK5: 0.0; MEKK2wt confirm: 102.0; MEKK2mut-MEK5: 5.0; MEKK3-MEK5 inh: 104.0

Results for CCc1nc2ccccc2c(C(=O)OCC(=O)NC(=O)c2cccn2C)c1C ?
MEKK3 PB1 HTS: 67.0*[inhibitor]; VIM-2 inhibitor: 3.1; IMP-1 inhibitor: -1.5; MEKK2 WT-MEK5: 72.0; MEKK2 mut-MEK5: -18.0; MEKK2wt confirm: 101.0; MEKK2mut-MEK5: 3.0; MEKK3-MEK5 inh: 105.0

Results for COc1cccc(NC(=O)CC2COc3ccccc3O2)c1 (configuration not stated) ?
MEKK3 PB1 HTS: 98.0; VIM-2 inhibitor: -3.6; IMP-1 inhibitor: -3.0; MEKK2 WT-MEK5: 101.0; MEKK2 mut-MEK5: 1.0

Results for COC(=O)CCC(=O)OC1(C)C(=O)C2=CN(C(CO)CO)C(c3ccc(OC)cc3)=CC2=C(Br)C1=O (configuration not stated) ?
MEKK3 PB1 HTS: 82.0*[inhibitor]; MEKK2 WT-MEK5: 91.0; MEKK2 mut-MEK5: -2.0; MEKK2wt confirm: 98.0; MEKK2mut-MEK5: -2.0; MEKK3-MEK5 inh: 93.0

Results for Cc1ccc(/C=N/Nc2cn[nH]c(=O)n2)o1 ?
MEKK3 PB1 HTS: 106.0; VIM-2 inhibitor: -6.8; IMP-1 inhibitor: -2.9; MEKK2 WT-MEK5: 97.0; MEKK2 mut-MEK5: -9.0

What do the screens show for `O=C(/C=C/c1ccccc1)N1CCN(C(=O)c2ccco2)CC1`?
MEKK3 PB1 HTS: 69.0*[inhibitor]; VIM-2 inhibitor: -1.1; IMP-1 inhibitor: -1.7; MEKK2 WT-MEK5: 119.0; MEKK2 mut-MEK5: 9.0; MEKK2wt confirm: 91.0; MEKK2mut-MEK5: -7.0; MEKK3-MEK5 inh: 87.0
